The values below come from ChEMBL document CHEMBL1146552, “Cytotoxic diterpenes from Scoparia dulcis” (2003).

Molecules are shown by their SMILES. Where a name gives a salt, the structure may show the parent alone. The source made the active and inactive calls. No cut-off for these calls is given here.

Test [1] can be described thus: (§1) Cytotoxicity against human SCL cells by MTT assay. The class given is functional. As to conditions: read-out: ED50 (the source's name). In a few lines:
(§2)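 Human stomach cancer cells grown in RPMI-1640 complete medium; test materials prepared and cells cultured in medium with 0.25% DMSO. Serial dilutions at 250, 125, 62.5, 31.25 and 15.63 μg/mL, three replicates per concentration. Percent mortality by MTT, with cells in medium or medium-DMSO taken as 100% survival; ED50 (μM) derived, mean ± standard error. Vinblastine sulfate and mitomycin C as positive controls.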
(In general: Formazan colour is commonly taken as a measure of viable cells.)

Test [2] in a line: Cytotoxicity against human SCL6 cells by MTT assay. In kind it is functional. The note with it: read-out: ED50 (the source's name). Put shortly:
as §2

Another test deals with NUGC-4. Nature of the test: Cytotoxicity against human NUGC4 cells by MTT assay. In kind it is functional. As to conditions: for EC50: read-out: ED50 (the source's name). Put shortly: as §2
Test [3] is described as follows: (§3) Cytotoxicity against human KATO III cells by MTT assay. In kind it is functional, KATO III cell. The note with it: read-out: ED50 (the source's name). In a few lines: as §2
Test [4] is described as follows: (§4) Cytotoxicity against human SCL37'6 cells by MTT assay. The class given is functional. The note with it: read-out: ED50 (the source's name). Put shortly:
as §2

A short description of test [5]: (§5) Cytotoxicity against human SCL9 cells by MTT assay. As to conditions: read-out: ED50 (the source's name). The class given is functional. In a few lines:
as §2

A further test relates to SCL. The test is described as §1. In kind it is functional. Put shortly: as §2
The subject of the next test is SCL-6 (Homo sapiens). Kind of test: Cytotoxicity against human SCL6 cells by MTT assay.
A further test relates to KATO III cell. The description is as §3. The class given is functional. Put shortly:
as §2

For a further test, the system named is SCL37'6. The description is as §4. The class given is functional. In a few lines: as §2
The next test relates to SCL9. The test is described as §5. The class given is functional. Put shortly:
as §2

`CC1(C)[C@@H](O)CC[C@@]2(C)[C@H]1[C@H](OC(=O)c1ccccc1)C[C@H]1CC(=O)[C@]3(C)CC[C@]12C3`: the EC50 came out at 19.5 µM in [1]; 62.9 µM in test [2]; 123 µM in the test on NUGC-4; 71.7 µM in [3]; 45.8 µM in [4]; 57.9 µM in [5].

For the compound `CC1(C)CC[C@]2(C)CC[C@]3(C)[C@H]4CC=C5[C@@H](CC[C@H](O)C5(C)C)[C@]4(C)CC[C@@]3(C)[C@@H]2C1`, the outcome in the test with SCL, in the test with SCL-6 (Homo sapiens), in the test on NUGC-4, with KATO III cell, with SCL37'6 and in the test with SCL9 was inactive.

For the compound `COc1ccc2[nH]c(=O)oc2c1`, the result in the test on SCL, in the test with SCL-6 (Homo sapiens), with NUGC-4, in the test with KATO III cell, in the test with SCL37'6 and in the test with SCL9 was inactive.

Consider `C[C@@]12CC[C@]3(C1)[C@H](CC2=O)C[C@@H](OC(=O)c1ccccc1)[C@@H]1[C@]3(C)CCC[C@]1(C)C(=O)O` [4-EPI-SCOPADULCIC ACID B], for which the EC50 in [1] is 37 µM; in test [2], 137 µM; in the test with NUGC-4 it was 110 µM; in [3], 124 µM; in [4], 59.3 µM; in [5] it was 48.3 µM.

With `C[C@@]12CC[C@]3(C1)[C@@H](C[C@@H](OC(=O)c1ccccc1)[C@H]1[C@](C)(CO)CCC[C@@]13C)C[C@@H]2O` [DULCIDIOL], the EC50 in test [1] worked out at 45.3 µM; in [2] it was 46 µM; in the test on NUGC-4 it was 105 µM; in test [3] it was 29 µM; in [4], 42.6 µM; in [5] it was 41.6 µM.

For the compound `CO[C@@]12[C@H](COC(N)=O)C3=C(C(=O)C(C)=C(N)C3=O)N1C[C@@H]1N[C@@H]12` [MITOMYCIN], the EC50 in test [1] came to 20.2 µM; in test [2], 20.7 µM; with NUGC-4, 19.1 µM; in test [3], 49 µM; in [4], 19 µM; in test [5], 17.4 µM.

For the compound `C=C1C[C@@H](OC(=O)c2ccccc2)C2[C@](C)(CO)CCC[C@]2(C)[C@@H]1CC/C(C)=C/CO` (some centres undefined) [SCOPADIOL], the EC50 in test [1] turned out to be 22.8 µM; in test [2], 12.2 µM; in the test with NUGC-4 it was 16.6 µM; in test [3] it was 9.7 µM; in [4], 8.9 µM; in test [5], 12.2 µM.

In the case of `C[C@@]12CC[C@]3(C1)[C@H](CC2=O)C[C@@H](OC(=O)c1ccccc1)[C@H]1[C@](C)(CO)CCC[C@@]13C` [SCOPADULCIOL], the EC50 in test [1] was determined as 22 µM; in test [2], 32.8 µM; with NUGC-4, 33.3 µM; in test [3] it was 35.5 µM; in test [4], 24.4 µM; in test [5], 37.7 µM.

Regarding `CC[C@]1(O)C[C@@H]2CN(CCc3c([nH]c4ccccc34)[C@@](C(=O)OC)(c3cc4c(cc3OC)N(C)[C@H]3[C@@](O)(C(=O)OC)[C@H](OC(C)=O)[C@]5(CC)C=CCN6CC[C@]43[C@@H]65)C2)C1` [VINBLASTINE SULFATE], the EC50 in test [1] is 5.9 µM; in [2], 6.1 µM; with NUGC-4, 5.3 µM; in test [3], 6.1 µM; in test [4] it was 5.3 µM; in [5], 5.3 µM.
